Laboratory results taken from ChEMBL document CHEMBL1137737, “Synthesis, antimicrobial and cytotoxic activities of 1,3,4-oxadiazoles, 1,3,4-thiadiazoles and 1,2,4-triazoles” (Eur J Med Chem, 2009).
In brackets after ≈: the same amount, converted by molar mass.

Experiments:
Type in all cases: functional
Fusarium solani [1] = experiment: Antifungal activity against Fusarium solani NCIM 1330 at 100 ug/disk after 48 hrs by agar disc-diffusion method; conditions: NCIM 1330, 48 h, read-out: DIZ
Method in brief: (§1)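 Sterile 6 mm filter-paper discs are soaked in compound solution in DMSO and placed on nutrient agar plates already inoculated with each organism. Plates are incubated at 37 °C. The diameter of the growth-inhibition zone is read after 24 h for bacteria and after 48 h for fungi.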

Curvularia lunata [2] = experiment: Antifungal activity against Curvularia lunata NCIM 716 at 200 ug/disk after 48 hrs by agar disc-diffusion method; conditions: NCIM 716, 48 h, read-out: DIZ; method in brief: as §1
Aspergillus niger [3] = experiment: Antifungal activity against Aspergillus niger NCIM 596 at 100 ug/disk after 48 hrs by agar disc-diffusion method; conditions: NCIM 596, 48 h, read-out: DIZ; method in brief: as §1
Bacillus subtilis [4] = experiment: Antibacterial activity against Bacillus subtilis NCIM 2063 at 200 ug/disk after 24 hrs by agar disc-diffusion method; conditions: NCIM 2063, 24 h, read-out: DIZ; method in brief: as §1
Staphylococcus aureus [5] = experiment: Antibacterial activity against Staphylococcus aureus NCIM 5021 at 100 ug/disk after 24 hrs by agar disc-diffusion method; conditions: NCIM 5021, 24 h, read-out: DIZ; method in brief: as §1
Curvularia lunata [6] = experiment: Antifungal activity against Curvularia lunata NCIM 716 at 100 ug/disk after 48 hrs by agar disc-diffusion method; conditions: NCIM 716, 48 h, read-out: DIZ; method in brief: as §1
Bacillus subtilis [7] = experiment: Antibacterial activity against Bacillus subtilis NCIM 2063 at 100 ug/disk after 24 hrs by agar disc-diffusion method; conditions: NCIM 2063, 24 h, read-out: DIZ; method in brief: as §1
Bacillus subtilis [8] = experiment: Antibacterial activity against Bacillus subtilis NCIM 2063 after 24 hrs by microdilution susceptibility method; conditions: NCIM 2063, 24 h
Method in brief: (§2)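 This is a microdilution susceptibility test. Organism suspensions are inoculated into wells holding the dilution series, then incubated at 36 °C for 24 h (bacteria) or 48 h (fungi). MIC is the lowest concentration giving no turbidity, i.e. complete inhibition of visible growth.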

Klebsiella pneumoniae [9] = experiment: Antibacterial activity against Klebsiella pneumoniae NCIM 2957 after 24 hrs by microdilution susceptibility method; conditions: NCIM 2957, 24 h; method in brief: as §2
Fusarium solani [10] = experiment: Antifungal activity against Fusarium solani NCIM 1330 after 48 hrs by microdilution susceptibility method; conditions: NCIM 1330, 48 h; method in brief: as §2
Proteus vulgaris [11] = experiment: Antibacterial activity against Proteus vulgaris NCIM 2027 at 100 ug/disk after 24 hrs by agar disc-diffusion method; conditions: NCIM 2027, 24 h, read-out: DIZ; method in brief: as §1
Aspergillus niger [12] = experiment: Antifungal activity against Aspergillus niger NCIM 596 at 200 ug/disk after 48 hrs by agar disc-diffusion method; conditions: NCIM 596, 48 h, read-out: DIZ; method in brief: as §1
Staphylococcus aureus [13] = experiment: Antibacterial activity against Staphylococcus aureus NCIM 5021 at 200 ug/disk after 24 hrs by agar disc-diffusion method; conditions: NCIM 5021, 24 h, read-out: DIZ; method in brief: as §1
Proteus vulgaris [14] = experiment: Antibacterial activity against Proteus vulgaris NCIM 2027 at 200 ug/disk after 24 hrs by agar disc-diffusion method; conditions: NCIM 2027, 24 h, read-out: DIZ; method in brief: as §1
Klebsiella pneumoniae [15] = experiment: Antibacterial activity against Klebsiella pneumoniae NCIM 2957 at 100 ug/disk after 24 hrs by agar disc-diffusion method; conditions: NCIM 2957, 24 h, read-out: DIZ; method in brief: as §1
Aspergillus niger [16] = experiment: Antifungal activity against Aspergillus niger NCIM 596 after 48 hrs by microdilution susceptibility method; conditions: NCIM 596, 48 h; method in brief: as §2
Staphylococcus aureus [17] = experiment: Antibacterial activity against Staphylococcus aureus NCIM 5021 after 24 hrs by microdilution susceptibility method; conditions: NCIM 5021, 24 h; method in brief: as §2
Curvularia lunata [18] = experiment: Antifungal activity against Curvularia lunata NCIM 716 after 48 hrs by microdilution susceptibility method; conditions: NCIM 716, 48 h; method in brief: as §2
Proteus vulgaris [19] = experiment: Antibacterial activity against Proteus vulgaris NCIM 2027 after 24 hrs by microdilution susceptibility method; conditions: NCIM 2027, 24 h; method in brief: as §2
Klebsiella pneumoniae [20] = experiment: Antibacterial activity against Klebsiella pneumoniae NCIM 2957 at 200 ug/disk after 24 hrs by agar disc-diffusion method; conditions: NCIM 2957, 24 h, read-out: DIZ; method in brief: as §1
Fusarium solani [21] = experiment: Antifungal activity against Fusarium solani NCIM 1330 at 200 ug/disk after 48 hrs by agar disc-diffusion method; conditions: NCIM 1330, 48 h, read-out: DIZ; method in brief: as §1

MIC (Bacillus subtilis [8]) | MIC (Fusarium solani [10]) | MIC (Aspergillus niger [16]) | MIC (Staphylococcus aureus [17]) | MIC (Curvularia lunata [18]) | MIC (Proteus vulgaris [19]) | SMILES | zone of inhibition at 100 µg/disc (Fusarium solani [1]) | zone of inhibition at 200 µg/disc (Curvularia lunata [2]) | zone of inhibition at 100 µg/disc (Aspergillus niger [3]) | zone of inhibition at 200 µg/disc (Bacillus subtilis [4]) | zone of inhibition at 100 µg/disc (Staphylococcus aureus [5]) | zone of inhibition at 100 µg/disc (Curvularia lunata [6]) | zone of inhibition at 100 µg/disc (Bacillus subtilis [7]) | zone of inhibition at 100 µg/disc (Proteus vulgaris [11]) | zone of inhibition at 200 µg/disc (Aspergillus niger [12]) | zone of inhibition at 200 µg/disc (Staphylococcus aureus [13]) | zone of inhibition at 200 µg/disc (Proteus vulgaris [14]) | zone of inhibition at 100 µg/disc (Klebsiella pneumoniae [15]) | zone of inhibition at 200 µg/disc (Klebsiella pneumoniae [20]) | zone of inhibition at 200 µg/disc (Fusarium solani [21]) | further results
200 µg/mL (≈ 548 µM) | 200 µg/mL (≈ 548 µM) | 200 µg/mL (≈ 548 µM) | 100 µg/mL (≈ 274 µM) | 200 µg/mL (≈ 548 µM) | 200 µg/mL (≈ 548 µM) | O=S(=O)(Cc1ccc(Cl)cc1)Cc1nnc(-c2ccccc2)s1 | 24 mm | 25 mm | 17 mm | 28 mm | 28 mm | 23 mm | 24 mm | 17 mm | 20 mm | 30 mm | 22 mm | 19 mm | 23 mm | 27 mm | MIC (Klebsiella pneumoniae [9]): 200 µg/mL (≈ 548 µM)
400 µg/mL (≈ 1220 µM) | 200 µg/mL (≈ 609 µM) | 400 µg/mL (≈ 1220 µM) | 400 µg/mL (≈ 1220 µM) | 200 µg/mL (≈ 609 µM) | 200 µg/mL (≈ 609 µM) | Nn1c(CS(=O)(=O)Cc2ccccc2)nnc1-c1ccccc1 | 19 mm | 24 mm | 17 mm | 26 mm | 22 mm | 22 mm | 23 mm | 17 mm | 21 mm | 24 mm | 22 mm | 18 mm | 22 mm | 21 mm | MIC (Klebsiella pneumoniae [9]): 200 µg/mL (≈ 609 µM)
200 µg/mL (≈ 548 µM) | 200 µg/mL (≈ 548 µM) | 200 µg/mL (≈ 548 µM) | 100 µg/mL (≈ 274 µM) | 200 µg/mL (≈ 548 µM) | 200 µg/mL (≈ 548 µM) | O=S(=O)(Cc1ccccc1)Cc1nnc(-c2ccccc2Cl)s1 | 20 mm | 21 mm | 16 mm | 28 mm | 26 mm | 19 mm | 25 mm | 18 mm | 19 mm | 29 mm | 22 mm | 19 mm | 23 mm | 23 mm | MIC (Klebsiella pneumoniae [9]): 200 µg/mL (≈ 548 µM)
200 µg/mL (≈ 605 µM) | 200 µg/mL (≈ 605 µM) | 200 µg/mL (≈ 605 µM) | 200 µg/mL (≈ 605 µM) | 200 µg/mL (≈ 605 µM) | 400 µg/mL (≈ 1210 µM) | O=S(=O)(Cc1ccccc1)Cc1nnc(-c2ccccc2)s1 | 18 mm | 23 mm | 16 mm | 25 mm | 24 mm | 21 mm | 22 mm | 16 mm | 19 mm | 29 mm | 24 mm | 17 mm | 22 mm | 20 mm | MIC (Klebsiella pneumoniae [9]): 200 µg/mL (≈ 605 µM)
400 µg/mL (≈ 1140 µM) | 400 µg/mL (≈ 1140 µM) | 400 µg/mL (≈ 1140 µM) | 400 µg/mL (≈ 1140 µM) | 400 µg/mL (≈ 1140 µM) |  | O=S(=O)(Cc1nnc(-c2ccccc2)s1)c1ccc(Cl)cc1 | 18 mm | 21 mm | 16 mm | 23 mm | 20 mm | 19 mm | 18 mm | 16 mm | 19 mm | 23 mm | 19 mm | 15 mm | 17 mm | 21 mm | 

The remaining lines, values behind:

SMILES | MIC (Bacillus subtilis [8]) | MIC (Fusarium solani [10]) | MIC (Aspergillus niger [16]) | MIC (Staphylococcus aureus [17]) | MIC (Curvularia lunata [18]) | MIC (Proteus vulgaris [19]) | zone of inhibition at 100 µg/disc (Fusarium solani [1]) | zone of inhibition at 200 µg/disc (Curvularia lunata [2]) | zone of inhibition at 100 µg/disc (Aspergillus niger [3]) | zone of inhibition at 200 µg/disc (Bacillus subtilis [4]) | zone of inhibition at 100 µg/disc (Staphylococcus aureus [5]) | zone of inhibition at 100 µg/disc (Curvularia lunata [6]) | zone of inhibition at 100 µg/disc (Bacillus subtilis [7]) | zone of inhibition at 100 µg/disc (Proteus vulgaris [11]) | zone of inhibition at 200 µg/disc (Aspergillus niger [12]) | zone of inhibition at 200 µg/disc (Staphylococcus aureus [13]) | zone of inhibition at 200 µg/disc (Proteus vulgaris [14]) | zone of inhibition at 100 µg/disc (Klebsiella pneumoniae [15]) | zone of inhibition at 200 µg/disc (Klebsiella pneumoniae [20]) | zone of inhibition at 200 µg/disc (Fusarium solani [21]) | further results
Nn1c(CS(=O)(=O)Cc2ccccc2)nnc1-c1ccccc1Cl | 200 µg/mL (≈ 551 µM) | 100 µg/mL (≈ 276 µM) | 100 µg/mL (≈ 276 µM) | 100 µg/mL (≈ 276 µM) | 100 µg/mL (≈ 276 µM) | 200 µg/mL (≈ 551 µM) | 21 mm | 20 mm | 17 mm | 34 mm | 29 mm | 18 mm | 30 mm | 26 mm | 21 mm | 32 mm | 29 mm | 24 mm | 28 mm | 23 mm | MIC (Klebsiella pneumoniae [9]): 200 µg/mL (≈ 551 µM)
O=S(=O)(Cc1nnc(-c2ccccc2Cl)s1)c1ccccc1 | 400 µg/mL (≈ 1140 µM) | 400 µg/mL (≈ 1140 µM) | 400 µg/mL (≈ 1140 µM) | 400 µg/mL (≈ 1140 µM) | 400 µg/mL (≈ 1140 µM) |  | 19 mm | 21 mm | 15 mm | 18 mm | 20 mm | 18 mm | 15 mm | 16 mm | 18 mm | 23 mm | 19 mm | 17 mm | 21 mm | 22 mm | 
Nn1c(CS(=O)(=O)Cc2ccc(Cl)cc2)nnc1-c1ccccc1 | 100 µg/mL (≈ 276 µM) | 100 µg/mL (≈ 276 µM) | 200 µg/mL (≈ 551 µM) | 100 µg/mL (≈ 276 µM) | 200 µg/mL (≈ 551 µM) | 200 µg/mL (≈ 551 µM) | 24 mm | 27 mm | 18 mm | 33 mm | 27 mm | 24 mm | 28 mm | 26 mm | 20 mm | 31 mm | 29 mm | 27 mm | 29 mm | 26 mm | MIC (Klebsiella pneumoniae [9]): 200 µg/mL (≈ 551 µM)
O=S(=O)(Cc1nnc(-c2ccccc2Cl)s1)c1ccc(Cl)cc1 | 200 µg/mL (≈ 519 µM) | 200 µg/mL (≈ 519 µM) | 200 µg/mL (≈ 519 µM) | 200 µg/mL (≈ 519 µM) | 200 µg/mL (≈ 519 µM) | 400 µg/mL (≈ 1040 µM) | 20 mm | 22 mm | 17 mm | 23 mm | 21 mm | 19 mm | 19 mm | 19 mm | 21 mm | 23 mm | 21 mm | 16 mm | 19 mm | 24 mm | MIC (Klebsiella pneumoniae [9]): 400 µg/mL (≈ 1040 µM)
O=C(N[C@H](CO)[C@H](O)c1ccc([N+](=O)[O-])cc1)C(Cl)Cl [CHLORAMPHENICOL] | 6.25 µg/mL (≈ 19.3 µM) |  |  | 6.25 µg/mL (≈ 19.3 µM) |  | 12.5 µg/mL (≈ 38.7 µM) |  |  |  | 44 mm | 35 mm |  | 38 mm | 42 mm |  | 41 mm | 45 mm | 37 mm | 42 mm |  | MIC (Klebsiella pneumoniae [9]): 6.25 µg/mL (≈ 19.3 µM)
Nn1c(CS(=O)(=O)c2ccc(Cl)cc2)nnc1-c1ccccc1 | 400 µg/mL (≈ 1150 µM) | 200 µg/mL (≈ 573 µM) | 200 µg/mL (≈ 573 µM) | 400 µg/mL (≈ 1150 µM) | 200 µg/mL (≈ 573 µM) | 400 µg/mL (≈ 1150 µM) | 21 mm | 25 mm | 19 mm | 20 mm | 19 mm | 22 mm | 17 mm | 18 mm | 22 mm | 23 mm | 21 mm | 17 mm | 19 mm | 24 mm | 
